Results on 22 compounds are retold here after ChEMBL document CHEMBL4152389, “Discovery of Novel, Drug-Like Ferroptosis Inhibitors with in Vivo Efficacy” (J Med Chem, 2018).

In brackets after ≈: the same amount, converted by molar mass. Activity calls are given as the source filed them. The rule behind the calls is not given here.

Data set [1] in a line: Kinetic solubility in PBS at pH 7.4 after 2 hrs by turbidimetric method. In kind it is physicochemical. The following applies: read-out: Kinetic_solubility. In outline:
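Kinetic solubility by turbidity (UV/VIS reading); final compound 3.125–200 μM, from 4 μL DMSO solution in 196 μL 10 mM PBS pH 7.4.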

Data set [2] is described as follows: Intrinsic clearance in rat liver microsomes at 50 uM after 15 mins to 24 hrs by LC/MS/MS analysis. In kind it is ADME, microsome. The note with it: read-out: CLH. In outline: (§1)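 Intrinsic clearance calculated from measured microsomal half-life in human, mouse or rat liver microsomes, accounting for protein concentration and incubation volume with species-specific parameters.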
(In general: Liver microsomes are a subcellular fraction often used to study metabolism.)

Data set [3] is described as follows: Metabolic stability in rat plasma assessed as compound recovery at 50 uM after 6 hrs by LC/MS/MS analysis. In kind it is ADME, cell-free. The note with it: read-out: Drug recovery. In outline:
(§2)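 Compound incubated in human, rat or mouse plasma; percentage of remaining parent compound determined after 6 h.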

For data set [4], the system named is Mus musculus. Nature of the data set: In vivo inhibition of iron sulphate-induced ferroptosis in C57BL/6N mouse assessed as LDH levels in plasma at 20 umol/kg, iv administered 15 mins prior to acute iron poisoning and measured after 2 hrs (reference value: 3572 +/- 185 U/L). In kind it is functional.
Data set [5] is described as follows: Intrinsic clearance in mouse liver microsomes at 50 uM after 15 mins to 24 hrs by LC/MS/MS analysis. In kind it is ADME, microsome. The following applies: read-out: CLH. The method in brief: as §1
A short description of data set [6]: Metabolic stability in human plasma assessed as compound recovery at 50 uM after 6 hrs by LC/MS/MS analysis. In kind it is ADME, cell-free. The following applies: read-out: Drug recovery. In outline:
as §2

Data set [7] can be described thus: Metabolic stability in mouse plasma assessed as compound recovery at 50 uM after 6 hrs by LC/MS/MS analysis. In kind it is ADME, cell-free. The following applies: read-out: Drug recovery. In outline: as §2
In data set [8] the test system is IMR-32. Nature of the data set: Inhibition of ferrous ammonium sulphate-induced ferroptosis in human IMR32 cells preincubated for 1 hr followed by ferrous ammonium sulphate stimulation and measured after 13 hrs by sytox green-based fluorescence assay.
A short description of data set [9]: Intrinsic clearance in human liver microsomes at 50 uM after 15 mins to 24 hrs by LC/MS/MS analysis. In kind it is ADME, microsome. The following applies: read-out: CLH. In outline:
as §1

Data set [10] has as its system IMR-32. Nature of the data set: Inhibition of erastin-induced ferroptosis in human IMR32 cells preincubated for 1 hr followed by erastin stimulation and measured after 13 hrs by sytox green-based fluorescence assay. In kind it is functional, cell-based. The method in brief: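 IMR-32 neuroblastoma cells seeded at 25,000/well, next day pretreated 1 h in triplicate with 1/3 dilution series (5 μM to 0.68 nM) plus Sytox Green 1.6 μM, then erastin 10 μM.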

Data set [11] can be described thus: Half life in human liver microsomes at 10 uM in presence of NADPH regenerating system by LC/MS/MS analysis. In kind it is ADME, microsome. In outline:
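Incubation with human liver microsomes; metabolism by CYP450 and other NADP-dependent enzymes monitored and expressed as half-life (h).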

Data set [12] relates to Mus musculus. Nature of the data set: Toxicity in wild type mouse assessed as creatinine levels in plasma at 20 umol/kg, ip administered daily for 4 weeks measured at day 28 (reference value: <0.2 mg/dl). In kind it is organism-based. The note with it: in vivo, 672 h.
Data set [13] is described as follows: Plasma concentration in Wistar rat at 5 mg/kg, iv after 0.083 to 24 hrs by UPLC-MS analysis. In kind it is ADME, organism-based. The note with it: in vivo. The method in brief: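 Single iv 5 mg/kg to three male Wistar rats; blood sampled at 0.083, 0.25, 0.5, 1, 2, 4 and 24 h; plasma drug measured by UPLC–tandem quadrupole MS, detection limit 53.1 ng/mL.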

Data set [14] deals with Mus musculus. Put plainly: Toxicity in wild type mouse assessed as troponin levels in plasma at 20 umol/kg, ip administered daily for 4 weeks measured at day 28 (reference value: 0.041 +/- 0.005 ug/l). In kind it is organism-based. The note with it: in vivo, 672 h.
Data set [15] concerns Mus musculus. Put plainly: Toxicity in wild type mouse assessed as ALT levels in plasma at 20 umol/kg, ip administered daily for 4 weeks measured at day 28 (reference value: <25 U/L). In kind it is organism-based. The following applies: in vivo, 672 h.
In data set [16] the test system is Mus musculus. Nature of the data set: Toxicity in wild type mouse assessed as AST levels in plasma at 20 umol/kg, ip administered daily for 4 weeks measured at day 28 (reference value: 110 +/- 8 U/L). In kind it is organism-based. The following applies: in vivo, 672 h.
Data set [17] deals with Mus musculus. Put plainly: Toxicity in wild type mouse assessed as CK levels in plasma at 20 umol/kg, ip administered daily for 4 weeks measured at day 28 (reference value: 1501 +/- 196 U/L). In kind it is organism-based. The note with it: in vivo, 672 h.
The test system of data set [18] is Mus musculus. Put plainly: Toxicity in wild type mouse assessed as body temperature at 20 umol/kg, ip administered daily for 4 weeks measured during compound dosing (reference value: 37 +/- 0.6 degreeC). In kind it is organism-based. The following applies: in vivo, 672 h.
In data set [19] the test system is Mus musculus. Nature of the data set: Toxicity in wild type mouse assessed as urea levels in plasma at 20 umol/kg, ip administered daily for 4 weeks measured at day 28 (reference value: 42 +/- 2 mg/dl). In kind it is organism-based. The following applies: in vivo, 672 h.
Data set [20] has as its system Mus musculus. Put plainly: Toxicity in wild type mouse assessed as LDH levels in plasma at 20 umol/kg, ip administered daily for 4 weeks measured at day 28 (reference value: 227 +/- 18 U/L). In kind it is organism-based. The following applies: in vivo, 672 h.
Data set [21] relates to Mus musculus. Put plainly: Toxicity in wild type mouse assessed as relative gain in body weight at 20 umol/kg, ip administered daily for 4 weeks measured during compound dosing (reference value: 14.8 +/- 3.4%). In kind it is organism-based. The following applies: in vivo, 672 h.

For orientation: IC50 means the concentration at which inhibition is half-maximal. A high value points to weaker potency in that assay. For `CNCCNS(=O)(=O)c1ccc(NC2CCCCC2)c(NCc2ccccc2)c1.Cl`, in data set [1], the solubility kinetic at 2 h is above 200 µM. The figures for the CLint scaled at 50 µM in data set [2], in data set [5] and in [9] were 161 mL/min/kg, 139 mL/min/kg and 1.7 mL/min/kg, respectively. For the same compound, the remaining at 6 h, 50 µM stood at 65.8% in [3], 90.3% in [6] and 100% in data set [7]. In addition, the Activity in the data set on Mus musculus [4] was 2093 U/L. For the same compound, in the data set on IMR-32 [8], the inhibition entry was “Active”. In the data set on IMR-32 [10], this compound registered an IC50 of 3 nM.
As for `COCCNS(=O)(=O)c1ccc(NC2CCCCC2)c(N)c1`, the solubility kinetic at 2 h in data set [1] was above 200 µM. In the data set on IMR-32 [10], this compound yielded an IC50 of 492 nM.
Taken in the same sequence, the figures for `Cl.O=S(=O)(NCCN1CCNCC1)c1ccc(NC2CCCCC2)c(NCc2ccncc2)c1` were above 200 µM and 442 nM.
Taken in the same sequence, the figures for `CN(C)CCNS(=O)(=O)c1ccc(NC2CCCCC2)c(NCc2ccccc2)c1` were above 200 µM and 554 nM.
For `Cl.Nc1cc(S(=O)(=O)NCCN2CCNCC2)ccc1NC1CCCCC1` the same measures were above 200 µM and 296 nM.
Turning to `Nc1cc(S(=O)(=O)NCCN2CCOCC2)ccc1NC1CCCCC1`, the solubility kinetic at 2 h in data set [1] is above 200 µM. The compound further displayed an IC50 with IMR-32 [10] of 448 nM.
For `Cl.NCCNS(=O)(=O)c1ccc(NC2CCCCC2)c(NCc2ccncc2)c1` the same measures were 100 to 200 µM and 112 nM.
For `COCCNS(=O)(=O)c1ccc(NC2CCCCC2)c(NCc2ccncc2)c1` the same measures were above 200 µM and 97 nM.
Taken in the same sequence, the figures for `CN1CCN(CCNS(=O)(=O)c2ccc(NC3CCCCC3)c(N)c2)CC1` were above 200 µM and 236 nM.
`CNCCNS(=O)(=O)c1ccc(NC2CCCCC2)c(NCc2ccncc2)c1.Cl`: the solubility kinetic at 2 h in [1] was above 200 µM. Further, inhibition with IMR-32 [10] was half-maximal at 157 nM (IC50).
Taken in the same sequence, the figures for `CN(C)CCNS(=O)(=O)c1ccc(NC2CCCCC2)c(N)c1` were above 200 µM and 160 nM.
Taken in the same sequence, the figures for `CN1CCN(CCNS(=O)(=O)c2ccc(NC3CCCCC3)c(NCc3ccccc3)c2)CC1` were above 200 µM and 1070 nM.
For `CN1CCN(CCNS(=O)(=O)c2ccc(NC3CCCCC3)c(NCc3ccncc3)c2)CC1` the same measures were above 200 µM and 1520 nM.
What is called half-life is the time in which the quantity being followed falls by half. In the case of `CCOC(=O)c1ccc(NC2CCCCC2)c(N)c1`, in [1], the solubility kinetic at 2 h was above 200 µM. For the same compound, the remaining at 6 h, 50 µM stood at 1.1% in data set [3], 47.3% in [6] and 0% in [7]. Moreover, the Activity in the data set on Mus musculus [4] is given as 2898 U/L. In addition, the inhibition entry in the data set on IMR-32 [8] is “Active”. Besides, the half-life at 10 µM in data set [11] was 6.54 min. The IC50 in the data set with IMR-32 [10] was 33 nM.
For the compound `Cl.O=S(=O)(NCCN1CCNCC1)c1ccc(NC2CCCCC2)c(NCc2ccccc2)c1`, the Activity with Mus musculus [12] is below 0.2 mg/dL; in the data set on Mus musculus [14] it was 0.044 µg/L; with Mus musculus [15], below 25 U/L; with Mus musculus [16], 123 U/L; in the data set on Mus musculus [17] it was 1865 U/L; with Mus musculus [4], 2346 U/L. The Activity with Mus musculus [19] is 43 mg/dL; with Mus musculus [20], 263 U/L; in the data set on Mus musculus [21], 10.4%. This compound displayed a Cp in data set [13] below 53.1 ng/mL. For the same compound, the solubility kinetic at 2 h in [1] was above 200 µM. Moreover, the results for the CLint scaled at 50 µM in data set [2], in data set [5] and in [9] were 3.4 mL/min/kg, 18 mL/min/kg and 1.1 mL/min/kg, respectively. The results for the remaining at 6 h, 50 µM in [3], in data set [6] and in [7] were 85.8%, 84.2% and 100%, respectively. Besides, the T in the data set on Mus musculus [18] was 37 °C. The inhibition result in the data set on IMR-32 [8] was “Active”. Also, in the data set on IMR-32 [10], the IC50 was 10 nM.
Take `O=S(=O)(NCCN1CCOCC1)c1ccc(NC2CCCCC2)c(NCc2ccncc2)c1`: the solubility kinetic at 2 h in data set [1] was above 200 µM. The IC50 in the data set with IMR-32 [10] was found to be 191 nM.
Taken in the same sequence, the figures for `Cl.NCCNS(=O)(=O)c1ccc(NC2CCCCC2)c(N)c1` were above 200 µM and 306 nM.
Consider `COCCNS(=O)(=O)c1ccc(NC2CCCCC2)c(NCc2ccccc2)c1`, for which the solubility kinetic at 2 h in data set [1] fell in the range of 25 to 50 µM (≈ 10.4 to 20.9 µg/mL). In the data set with IMR-32 [10], this compound had an IC50 of 22 nM.
Taken in the same sequence, the figures for `CNCCNS(=O)(=O)c1ccc(NC2CCCCC2)c(N)c1.Cl` were above 200 µM and 214 nM.
With `O=S(=O)(NCCN1CCOCC1)c1ccc(NC2CCCCC2)c(NCc2ccccc2)c1`, the solubility kinetic at 2 h in [1] was 50 to 100 µM (≈ 23.6 to 47.3 µg/mL). Also, the CLint scaled at 50 µM in data set [2] worked out at 326 mL/min/kg; in [5], 1220 mL/min/kg; in data set [9] it was 22.6 mL/min/kg. Besides, the remaining at 6 h, 50 µM in data set [3], in [6] and in [7] was 100% throughout. For the same compound, the 50% inhibitory concentration (IC50) in the data set on IMR-32 [10] was determined as 24 nM.
As to `CN(C)CCNS(=O)(=O)c1ccc(NC2CCCCC2)c(NCc2ccncc2)c1`, the solubility kinetic at 2 h in data set [1] is above 200 µM. In the data set with IMR-32 [10], this compound gave an IC50 of 1560 nM.
Regarding `Cl.NCCNS(=O)(=O)c1ccc(NC2CCCCC2)c(NCc2ccccc2)c1`, the solubility kinetic at 2 h in data set [1] was above 200 µM. Moreover, the CLint scaled at 50 µM is 27.4 mL/min/kg in data set [2], 4.8 mL/min/kg in data set [5] and 1.3 mL/min/kg in data set [9]. The remaining at 6 h, 50 µM in data set [3], in data set [6] and in data set [7] was 100% throughout. Further, in the data set with Mus musculus [4], the Activity worked out at 2293 U/L. The inhibition entry in the data set with IMR-32 [8] is “Active”. This compound also gave an IC50 in the data set with IMR-32 [10] of 12 nM.
